Assay results of several laboratories.
Protocols differ between the studies behind these lines.
Target: Insulin receptor (INSR, Homo sapiens, UniProt P06213)

Structure (SMILES) | assay | setting | endpoint | result
COc1ccc2oc(-c3ccc4nc(N)oc4c3)c/c(=N\c3ccccc3NC(=O)CCN)c2c1 | binding | 1 µM | remaining binding | 85%
C1=C/COCc2cc(ccc2OCCN2CCCC2)Nc2nccc(n2)-c2cccc(c2)COC/1 | binding | 0.1 µM | remaining binding | 83%
C[C@H]1CC[C@H](n2c3cnccc3c3cnc(Nc4ccc5c(n4)CCN(C(=O)CO)C5)nc32)CC1 | binding | 1 µM | remaining binding | 96%
CCCCC(=O)Nc1ccc(-c2ccc3ncn(CCC)c(=O)c3c2)cn1 | binding, competition with immobilised ligand | 0.5 µM | remaining binding | 100%
C=CC(=O)N1CCC([C@@H]2CCNc3c(C(N)=O)c(-c4ccc(Oc5ccccc5)cc4)nn32)CC1 | cell-free assay | 1 µM | inhibition | 0%
COc1ccc2[nH]c3c4[nH]c5ccc(OC)cc5c4c4c(c3c2c1)C(=O)NC4=O | binding | 1 µM | remaining binding | 66%
CC#CC(=O)N1CCC[C@H]1c1nc(-c2ccc(C(=O)Nc3ccccn3)cc2)c2c(N)nccn12 | enzyme activity, inhibitor | 1 µM | inhibition | 0%
N#Cc1ccc(NC(=O)Nc2ccccc2)cc1 | cell-free assay, competition with immobilised ligand | 25 µM | remaining binding | 89%
